Results from ChEMBL document CHEMBL4834456, “Discovery of 3,4-dihydrobenzo[f][1,4]oxazepin-5(2H)-one derivatives as a new class of ROCK inhibitors for the treatment of glaucoma” (Bioorg Med Chem Lett, 2021).
The source made the active and inactive calls. The rule behind the calls is not given here.

Legend:
[1] = target: T1, Rho-associated protein kinase 2 (Homo sapiens, UniProt O75116); test: Inhibition of wild type partial length human ROCK1 (M1 to T431 residues) expressed in Mammalian expression system by Euro-fins kinase profiler assay
Method in brief: (§1)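 IC50 values from the Eurofins Kinase Profiler service; averages of two independent experiments, mean ± SD.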
Target sequence in this assay (O75116 whole entry, the tested form may be a part): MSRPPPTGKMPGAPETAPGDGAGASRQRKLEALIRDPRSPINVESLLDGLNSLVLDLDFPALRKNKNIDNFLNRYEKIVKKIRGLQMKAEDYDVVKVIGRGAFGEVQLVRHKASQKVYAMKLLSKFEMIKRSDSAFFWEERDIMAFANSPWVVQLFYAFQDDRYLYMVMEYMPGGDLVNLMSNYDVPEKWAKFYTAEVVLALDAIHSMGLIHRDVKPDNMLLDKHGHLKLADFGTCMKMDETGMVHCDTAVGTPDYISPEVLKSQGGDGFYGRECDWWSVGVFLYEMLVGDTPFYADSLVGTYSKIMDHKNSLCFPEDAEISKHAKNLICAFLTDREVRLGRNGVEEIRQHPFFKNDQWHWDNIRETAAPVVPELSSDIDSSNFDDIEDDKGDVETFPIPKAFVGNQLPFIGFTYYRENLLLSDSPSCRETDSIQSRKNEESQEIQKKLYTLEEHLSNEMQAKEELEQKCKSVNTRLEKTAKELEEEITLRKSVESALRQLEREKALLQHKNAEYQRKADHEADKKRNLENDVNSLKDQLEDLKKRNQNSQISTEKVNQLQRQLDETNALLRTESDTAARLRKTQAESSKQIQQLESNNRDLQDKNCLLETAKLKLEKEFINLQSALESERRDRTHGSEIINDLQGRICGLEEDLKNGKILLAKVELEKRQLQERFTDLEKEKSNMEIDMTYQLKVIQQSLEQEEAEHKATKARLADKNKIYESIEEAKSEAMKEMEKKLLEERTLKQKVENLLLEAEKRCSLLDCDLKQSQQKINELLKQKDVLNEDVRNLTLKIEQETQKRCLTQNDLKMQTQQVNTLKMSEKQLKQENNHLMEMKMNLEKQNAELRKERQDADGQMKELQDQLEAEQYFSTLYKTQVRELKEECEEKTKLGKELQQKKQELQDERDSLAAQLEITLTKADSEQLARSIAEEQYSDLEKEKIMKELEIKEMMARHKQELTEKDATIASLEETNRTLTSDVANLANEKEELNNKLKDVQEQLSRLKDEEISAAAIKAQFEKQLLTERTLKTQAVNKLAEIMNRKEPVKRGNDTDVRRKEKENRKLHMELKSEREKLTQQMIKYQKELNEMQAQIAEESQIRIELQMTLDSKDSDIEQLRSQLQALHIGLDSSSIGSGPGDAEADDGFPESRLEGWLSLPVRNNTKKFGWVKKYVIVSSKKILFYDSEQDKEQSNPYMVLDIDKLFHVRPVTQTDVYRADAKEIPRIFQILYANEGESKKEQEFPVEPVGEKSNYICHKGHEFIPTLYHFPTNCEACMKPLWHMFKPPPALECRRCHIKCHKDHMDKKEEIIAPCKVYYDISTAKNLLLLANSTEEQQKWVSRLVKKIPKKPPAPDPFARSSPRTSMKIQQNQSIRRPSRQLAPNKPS

[2] = target: T2, Rho-associated protein kinase 1 (Homo sapiens, UniProt Q13464); test: Inhibition of wild type partial length human ROCK1 (M1 to R415 residues) expressed in mammalian expression system by Euro-fins kinase profiler assay; method in brief: as §1
Target sequence in this assay (Q13464 whole entry, the tested form may be a part): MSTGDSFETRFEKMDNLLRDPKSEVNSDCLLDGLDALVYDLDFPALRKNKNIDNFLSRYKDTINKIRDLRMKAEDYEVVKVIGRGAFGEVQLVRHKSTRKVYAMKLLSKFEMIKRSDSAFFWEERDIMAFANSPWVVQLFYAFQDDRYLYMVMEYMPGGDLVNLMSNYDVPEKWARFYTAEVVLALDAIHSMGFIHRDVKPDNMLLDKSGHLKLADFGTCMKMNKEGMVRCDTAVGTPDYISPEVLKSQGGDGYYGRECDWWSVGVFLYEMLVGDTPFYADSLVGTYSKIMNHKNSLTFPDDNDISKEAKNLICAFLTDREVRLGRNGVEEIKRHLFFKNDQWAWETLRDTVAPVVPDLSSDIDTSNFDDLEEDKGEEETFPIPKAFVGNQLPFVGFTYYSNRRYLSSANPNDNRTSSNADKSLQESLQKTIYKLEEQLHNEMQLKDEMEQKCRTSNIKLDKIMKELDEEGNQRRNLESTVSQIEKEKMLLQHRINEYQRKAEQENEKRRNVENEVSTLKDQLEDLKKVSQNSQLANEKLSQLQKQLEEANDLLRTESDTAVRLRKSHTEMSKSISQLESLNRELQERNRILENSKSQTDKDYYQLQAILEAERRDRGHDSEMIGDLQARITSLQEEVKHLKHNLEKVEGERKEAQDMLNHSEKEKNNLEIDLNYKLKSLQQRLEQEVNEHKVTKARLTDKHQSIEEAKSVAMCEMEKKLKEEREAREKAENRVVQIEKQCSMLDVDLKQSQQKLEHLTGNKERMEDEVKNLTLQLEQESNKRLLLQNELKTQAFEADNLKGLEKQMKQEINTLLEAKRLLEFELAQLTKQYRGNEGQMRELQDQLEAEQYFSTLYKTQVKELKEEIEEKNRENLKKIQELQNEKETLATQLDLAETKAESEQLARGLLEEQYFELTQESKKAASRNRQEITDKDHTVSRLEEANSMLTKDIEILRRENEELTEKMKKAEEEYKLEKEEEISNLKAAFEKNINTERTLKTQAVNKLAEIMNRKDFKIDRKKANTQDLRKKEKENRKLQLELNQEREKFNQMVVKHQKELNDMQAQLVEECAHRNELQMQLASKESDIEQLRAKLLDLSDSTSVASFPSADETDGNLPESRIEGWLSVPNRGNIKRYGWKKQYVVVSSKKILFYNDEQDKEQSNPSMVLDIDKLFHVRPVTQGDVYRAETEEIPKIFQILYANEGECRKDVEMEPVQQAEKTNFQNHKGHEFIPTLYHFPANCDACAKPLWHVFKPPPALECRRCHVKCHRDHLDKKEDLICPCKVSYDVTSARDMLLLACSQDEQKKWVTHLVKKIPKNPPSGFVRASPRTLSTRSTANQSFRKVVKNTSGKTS

SH-SY5Y [3] = test: Inhibition of human ROCK in human SH-SY5Y cells assessed as inhibition of phosphorylation of MYPT1 at 0.1 to 1 uM measured after 12 hrs by western blot assay; format: cell-based; conditions: dose 0.1-1 µM
Method in brief: (§2)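 SH-SY5Y cells exposed to compound at 0.1, 0.3 and 1 µM for 12 h. Phospho-MYPT1 assessed by western blot, with immunoblots quantified. Significance versus untreated control by t test.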

[4] = target: LIM domain kinase 2 (Homo sapiens) (UniProt P53671); test: Inhibition of LIMK2 (unknown origin) at 10 uM
Method in brief: (§3)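 Kinase selectivity panel of 100 representative kinases, each tested at a fixed 10 µM; inhibition rate recorded per kinase. Values are averages of two independent experiments, mean ± SD.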

[5] = target: T2, Rho-associated protein kinase 1; test: Inhibition of ROCK1 (unknown origin) at 10 uM; method in brief: as §3
Target sequence in this assay (Q13464 2-1354 limits assumed): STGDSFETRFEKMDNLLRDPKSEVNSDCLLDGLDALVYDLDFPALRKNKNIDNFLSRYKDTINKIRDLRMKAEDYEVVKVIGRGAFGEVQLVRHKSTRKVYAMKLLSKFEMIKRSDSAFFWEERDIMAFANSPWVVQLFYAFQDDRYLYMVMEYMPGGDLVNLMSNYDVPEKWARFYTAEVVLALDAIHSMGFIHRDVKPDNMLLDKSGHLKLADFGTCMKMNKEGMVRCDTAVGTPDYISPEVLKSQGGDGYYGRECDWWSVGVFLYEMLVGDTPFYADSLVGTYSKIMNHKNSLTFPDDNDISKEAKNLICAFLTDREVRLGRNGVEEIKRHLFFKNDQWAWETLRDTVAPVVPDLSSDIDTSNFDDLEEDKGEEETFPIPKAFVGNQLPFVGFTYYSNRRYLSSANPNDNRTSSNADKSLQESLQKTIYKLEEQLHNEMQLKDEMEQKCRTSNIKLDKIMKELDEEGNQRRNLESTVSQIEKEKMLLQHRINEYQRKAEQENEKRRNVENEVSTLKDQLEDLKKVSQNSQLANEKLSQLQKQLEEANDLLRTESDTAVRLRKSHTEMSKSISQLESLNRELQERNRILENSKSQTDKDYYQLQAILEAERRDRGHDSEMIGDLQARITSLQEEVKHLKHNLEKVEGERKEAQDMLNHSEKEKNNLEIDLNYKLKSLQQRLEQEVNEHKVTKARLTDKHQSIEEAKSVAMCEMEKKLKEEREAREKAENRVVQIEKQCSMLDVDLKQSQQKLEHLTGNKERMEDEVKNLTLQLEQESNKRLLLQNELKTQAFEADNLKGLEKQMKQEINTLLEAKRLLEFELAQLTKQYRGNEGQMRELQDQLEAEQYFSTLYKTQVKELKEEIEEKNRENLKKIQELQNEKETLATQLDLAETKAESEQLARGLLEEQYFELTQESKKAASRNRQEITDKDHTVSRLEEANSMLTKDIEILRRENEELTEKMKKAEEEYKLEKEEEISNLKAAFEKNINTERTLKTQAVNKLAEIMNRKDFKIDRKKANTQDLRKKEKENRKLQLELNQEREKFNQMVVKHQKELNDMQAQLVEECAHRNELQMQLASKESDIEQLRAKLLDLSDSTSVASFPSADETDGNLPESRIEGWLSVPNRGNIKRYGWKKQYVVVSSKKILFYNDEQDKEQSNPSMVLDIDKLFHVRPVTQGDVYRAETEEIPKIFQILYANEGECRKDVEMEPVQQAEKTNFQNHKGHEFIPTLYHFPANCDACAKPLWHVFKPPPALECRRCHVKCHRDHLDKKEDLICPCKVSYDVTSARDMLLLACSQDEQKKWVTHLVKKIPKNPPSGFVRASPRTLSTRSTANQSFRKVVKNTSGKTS

[6] = target: T1, Rho-associated protein kinase 2; test: Inhibition of ROCK2 (unknown origin) at 10 uM; method in brief: as §3
Target sequence in this assay (O75116 whole entry, looked up, the tested form may be a part): as the sequence (O75116 whole entry, the tested form may be a part) above

SH-SY5Y [7] = test: Effect on MYPT1 expression in human SH-SY5Y cells at 0.1 to 1 uM measured after 12 hrs by western blot assay; format: functional, cell-based; conditions: dose 0.1-1 µM; method in brief: as §2
Oryctolagus cuniculus = test: Antiglaucoma activity in topically treated NZW rabbits assessed as reduction of intra ocular pressure measured after 1 hr relative to control; format: functional; parameters: scale not given: the % may be the effect or the level left
Method in brief: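 Ocular normotensive NZW rabbits received 0.3% eye drops topically in one eye and vehicle in the contralateral eye. IOP was followed over several hours after instillation and expressed as reduction from baseline, with the 1 h reading compared against vehicle.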

[8] = Toxicity in topically treated NZW rabbit assessed as hyperaemia measured after 3 hrs; parameters: species or system Oryctolagus cuniculus; conditions: in vivo, topical_or_ocular

Sequence of LIM domain kinase 2 (Homo sapiens) (P53671 whole entry, looked up, the tested form may be a part): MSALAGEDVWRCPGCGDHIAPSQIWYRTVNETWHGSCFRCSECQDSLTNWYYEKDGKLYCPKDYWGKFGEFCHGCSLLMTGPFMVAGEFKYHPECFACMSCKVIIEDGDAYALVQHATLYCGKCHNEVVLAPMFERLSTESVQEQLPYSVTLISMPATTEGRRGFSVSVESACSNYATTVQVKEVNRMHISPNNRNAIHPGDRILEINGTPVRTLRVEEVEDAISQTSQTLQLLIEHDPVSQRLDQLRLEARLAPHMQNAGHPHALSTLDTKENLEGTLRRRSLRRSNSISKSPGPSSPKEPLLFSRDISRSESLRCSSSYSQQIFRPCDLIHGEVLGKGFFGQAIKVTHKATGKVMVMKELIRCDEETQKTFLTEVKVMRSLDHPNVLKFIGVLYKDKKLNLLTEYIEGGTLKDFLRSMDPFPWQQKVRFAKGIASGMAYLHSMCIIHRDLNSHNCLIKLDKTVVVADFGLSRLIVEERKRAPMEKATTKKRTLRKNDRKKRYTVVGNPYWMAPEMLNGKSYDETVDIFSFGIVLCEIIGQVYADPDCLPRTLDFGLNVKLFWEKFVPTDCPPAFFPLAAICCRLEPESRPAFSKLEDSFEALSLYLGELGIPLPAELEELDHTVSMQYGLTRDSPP

Row | SMILES | IC50 [1] [µM] | IC50 [2] [µM] | also measured
1 | COc1cccc(CN2CCCc3cc(-c4ccc5[nH]ncc5c4)ccc3C2=O)c1 | 2.11 | > 10 | –
2 | COc1cccc(CN2CCOc3cc(-c4ccnc5[nH]ccc45)ccc3C2=O)c1 | 0.015 | 0.103 | –
3 | COc1cccc(CN2CCOc3cc(-c4ccc(N)nc4)ccc3C2=O)c1 | > 10 | > 10 | –
4 | O=Cc1cccc(CN2CCOc3cc(-c4ccncc4)ccc3C2=O)c1 | 0.029 | 0.668 | –
5 | COc1cccc(CN2CCOc3cc(-c4ccc5c(c4)OCO5)ccc3C2=O)c1 | > 10 | > 10 | –
6 | COC(=O)c1cccc(CN2CCOc3cc(-c4ccncc4)ccc3C2=O)c1 | 0.009 | 0.208 | –
7 | N#Cc1cccc(CN2CCOc3cc(-c4ccncc4)ccc3C2=O)c1 | 0.05 | 3.1 | –
8 | COc1cccc(CN2CCOc3cc(-c4ccnc(N)c4)ccc3C2=O)c1 | 0.015 | 1.14 | –
9 | COc1cccc(CN2CCOc3ccc(-c4ccncc4)cc3C2=O)c1 | 0.761 | > 10 | –

Further lines, with some results ahead:

Row | IC50 [1] [µM] | IC50 [2] [µM] | SMILES | also measured
10 | 0.495 | 9.24 | O=C1c2ccc(-c3ccncc3)cc2OCCN1Cc1cccc(OC(F)(F)F)c1 | –
11 | 0.133 | 1.96 | O=C1c2ccc(-c3ccncc3)cc2OCCN1Cc1cccc(C(F)(F)F)c1 | –
12 | 0.434 | 1.46 | COc1cccc(CN2COc3cc(-c4ccc5[nH]ncc5c4)ccc3C2=O)c1 | –
13 | 0.217 | 4.49 | COc1cc(CN2CCOc3cc(-c4ccncc4)ccc3C2=O)cc(OC)c1 | –
14 | 0.749 | 6.01 | COc1cccc(CN2CC(C)(C)Oc3cc(-c4ccc5[nH]ncc5c4)ccc3C2=O)c1 | –
15 | 5.53 | > 10 | COc1cccc(CN2CCOc3cc(-c4cnc5[nH]ccc5c4)ccc3C2=O)c1 | –
16 | 0.003 | 0.093 | COc1cccc(CN2CCOc3cc(-c4ccncc4)ccc3C2=O)c1 | inhibition (SH-SY5Y [3]): Active; inhibition [4]: Active; inhibition [5]: Active; inhibition [6]: Active; Activity (SH-SY5Y [7]): inactive; Activity (Oryctolagus cuniculus): 34.3%; Activity [8]: Non-Toxic
17 | 0.182 | 1.08 | COc1cccc(CN2CCOc3cc(-c4ccc5[nH]ncc5c4)ccc3C2=O)c1 | –
18 | > 10 | > 10 | COc1cccc(CN2CCOc3cc(-c4cncnc4)ccc3C2=O)c1 | –
